Results on 4 molecules are retold here after article PMC3646584 (Journal of medicinal chemistry, 2013).

What is called IC50 is the midpoint of a concentration-inhibition curve.

One data set relates to A549. Kind of data set: In vitro cell growth inhibition. It counts as cell-based. The settings on record: Homo sapiens.
The next data set deals with A549-T12. Kind of data set: Cell growth inhibition, drug-resistant cell line study. It counts as cell-based, human. To be noted: for IC50: Homo sapiens; for resistance ratio: IC50 A549-T12 / IC50 A549. The essentials:
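Cells seeded at 8 × 10^3 per well and preincubated 18 h at 37 °C in humidified 5% CO2. Medium then replaced with fresh medium holding test compound at several concentrations (10 mM DMSO stocks; final DMSO ≤0.25%) for 72 h at 37 °C. Viability by MTT. […] Parental A549 grown in DMEM with 10% FBS.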

A short description of data set [1]: Cytotoxicity for resting peripheral blood lymphocytes. The settings on record: human. The data set is classed as cell-based. The essentials: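 Donor PBLs were separated on a Lymphoprep gradient, washed, and kept overnight in RPMI-1640 with 10% FBS. Nonadherent cells were resuspended at 5 × 10^5 cells/mL without PHA (resting) and exposed to graded compound for 72 h. Viability was read by MTT. IC50 is given as mean ± SEM from three separate experiments.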

The test system of data set [2] is Jurkat, HT-29, and HeLa cells. As to the kind of experiment: Cell cycle analysis by flow cytometry. It counts as cell-based, human. To be noted: for lowest concentration giving a rise in G2/M cells: 24 h treatment. The essentials:
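Cells were treated for 24 h with graded compound concentrations (HeLa: 5 × 10^5 exponentially growing cells). They were collected, fixed in ice-cold 70% ethanol, and treated with lysis buffer containing RNase A and 0.1% Triton X-100. After PI staining, DNA content was read by flow cytometry. Cell-cycle phase percentages came from DNA histogram analysis.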

For data set [3], the system named is HeLa cells. Kind of data set: Mitochondrial membrane potential. The data set is classed as cell-based, human. To be noted: JC-1, 24 or 48 h. Summed up: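 HeLa cells exposed to the test compound at the stated concentrations for 24 or 48 h, with DMSO at no more than 0.25%, then stained with the lipophilic cationic dye JC-1 to monitor mitochondrial membrane potential. Values are the mean ± SEM of three independent experiments.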

For data set [4], the system named is HeLa cells. As to the kind of experiment: ROS production. The settings on record: HE or H2-DCFDA, 24 or 48 h. It counts as cell-based, human. The essentials:
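After 24 or 48 h exposure to the test compound (DMSO at most 0.25%), cells were stained with hydroethidine (HE) or H2-DCFDA and ROS were read by flow cytometry. Results are the mean ± SEM from three independent experiments.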

For data set [5], the system named is HeLa cells. As to the kind of experiment: Annexin-V/PI apoptosis assay. It counts as cell-based, human. The settings on record: 24 or 48 h, concentration- and time-dependent.
Data set [6] is described as follows: Cytotoxicity for PHA-stimulated peripheral blood lymphocytes. The data set is classed as cell-based. To be noted: human, PHA-stimulated (proliferating) peripheral blood lymphocytes. The essentials:
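PBLs from healthy donors were isolated on a Lymphoprep gradient, washed, and rested overnight at 1.0 × 10^6 cells/mL in RPMI-1640 with 10% FBS. Nonadherent cells were reseeded at 5 × 10^5 cells/mL in growth medium containing 2.5 μg/mL PHA. Graded compound was added and viability read by MTT after 72 h. IC50 is given as mean ± SEM of three separate experiments.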

In data set [7] the test system is HeLa cells. Kind of data set: Western blot analysis of cell cycle and apoptosis proteins. The data set is classed as cell-based, human. Summed up:
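HeLa cells were treated for 24 or 48 h. They were washed twice in ice-cold PBS and lysed on ice for 30 min, and the lysates were cleared at 15000g, 4 °C, 10 min. Protein was measured by BCA, and 20 μg per lane was run on 7.5–15% SDS–PAGE, then blotted to PVDF and blocked overnight at 4 °C. Membranes were probed 2 h at room temperature for cyclin B, p-cdc2 Tyr15, PARP and Xiap, with peroxidase secondary for 60 min and ECL detection. They were stripped and reprobed for β-actin.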
A general note: A western blot detects proteins with antibodies after separation by electrophoresis.

The subject of data set [8] is panel of seven human cancer cell lines. Kind of data set: Antiproliferative activity across the panel of seven human cancer cell lines. It counts as cell-based. To be noted: read-out: IC50 values across the cell line panel. Summed up: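 Jurkat, SEM and HL-60 cells were grown in RPMI-1640; MCF-7, A549, HeLa and HT-29 cells in DMEM; both with 10% FBS plus penicillin/streptomycin. 8 × 10^3 cells/well were held 18 h at 37 °C, 5% CO2, then given fresh medium with graded compound (DMSO ≤0.25%) for 72 h. Viability was read by MTT. […] Mean ± SE, ≥3 independent experiments.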

For data set [9], the system named is BNL 1ME A.7R.1 allografts. As to the kind of experiment: Syngeneic hepatocellular carcinoma allograft model. The data set is classed as in vivo, Balb/c mice. To be noted: 5 mg/kg ip daily for seven days. Summed up: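 Male Balb/c mice, 8 weeks old, received 10^7 syngeneic hepatocarcinoma cells in 200 μL sterile PBS subcutaneously in the dorsal region. At ~100 mm3, fifteen mice were randomised into three groups of five. Groups got vehicle (0.9% NaCl, 5% PEG 400, 0.5% Tween 80), test compound, or reference, each at 5 mg/kg ip daily for 7 days. Body weight was tracked as mean ± SEM; two-sided Student's t test.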

In turn, `COC(=O)c1sc2ncccc2c1Nc1cc(OC)c(OC)c(OC)c1` [4l, Methyl 3-[(3,4,5-Trimethoxyphenyl)amino]thieno[2,3-b]pyridine-2-carboxylate] returned an IC50 in the data set on A549 of 8.5 ± 1.9 nM. Moreover, in the data set on A549-T12, the IC50 came to 12.6 ± 2.9 nM and the resistance ratio is 1.5.

Turning to `CCOC(=O)c1sc2ncccc2c1Nc1cc(OC)c(OC)c(OC)c1` [4m, Ethyl 3-[(3,4,5-Trimethoxyphenyl)amino]thieno[2,3-b]pyridine-2-carboxylate], the results for the IC50 in the data set on A549 and with A549-T12 were 16.2 ± 4.4 nM and 19.5 ± 2.3 nM, respectively. Moreover, the resistance ratio in the data set on A549-T12 was found to be 1.2.

`COC(=O)c1sc2nc(C)ccc2c1Nc1cc(OC)c(OC)c(OC)c1` [4n, Methyl 6-Methyl-3-[(3,4,5-trimethoxyphenyl)amino]thieno[2,3-b]pyridine-2-carboxylate] gave an IC50 at 72 h in data set [1] of more than 10000 nM. In addition, the “lowest concentration giving a rise in G2/M cells” value in data set [2] was determined as 20 nM. Moreover, the “proportion of cells with depolarized mitochondria” value in the data set with HeLa cells [3] was “time- and concentration-dependent increase”. In the data set on HeLa cells [4], the “ROS production vs control cells” value is “induced the production of significant amounts of ROS”. Also, the “annexin-V-positive cells vs control” value in the data set with HeLa cells [5] was “accumulation of annexin-V-positive cells”.

As for `COC(=O)c1sc2cc(OC)ccc2c1Nc1cc(OC)c(OC)c(OC)c1` [4i, Methyl 6-Methoxy-3-[(3,4,5-trimethoxyphenyl)amino]-1-benzo-[b]thiophene-2-carboxylate], the IC50 at 72 h in data set [6] came out at 2800 ± 1200 nM. In data set [1], this molecule yielded a 50% inhibitory concentration (IC50) at 72 h of more than 10000 nM. In the data set on HeLa cells [7] (10 or 100 nM, 24 or 48 h), the “cyclin B expression” value is on record as “no significant variations” and the “expression of phosphorylated cdc2 (Tyr15)” value is “dramatic decrease”. The “concentration at which PARP cleavage was detectable” value in the data set with HeLa cells [7] (24 h) is recorded as 10 nM. In addition, the Xiap expression result in the data set on HeLa cells [7] (24 h, even at 10 nM) was “almost eliminated”. Besides, the caspase activation result with HeLa cells [7] (Western blot, HeLa) was “induced proteolytic cleavage of caspase-9 and caspase-3”. The IC50 in data set [8] is 0.28 to 10 nM. Moreover, the “cells arrested in G2/M” value in data set [2] (24 h, at higher concentrations) was “more than 80%”. The “lowest concentration giving a rise in G2/M cells” value in data set [2] is on record as 20 nM. In the data set with HeLa cells [3], the “proportion of cells with depolarized mitochondria” value is “time- and concentration-dependent increase”. For the same molecule, the “ROS production vs control cells” value with HeLa cells [4] is reported as “induced the production of significant amounts of ROS”. Also, the “annexin-V-positive cells vs control” value with HeLa cells [5] is recorded as “accumulation of annexin-V-positive cells”. The “body weight change during treatment” value in data set [9] is “only a small decrease in body weight”.
